ChEMBL document CHEMBL5608193, “Discovery of bivalent small molecule degraders of cyclin-dependent kinase 7 (CDK7)” (Eur J Med Chem, 2024)
Active and inactive are the calls of the source. The calls are words filed in the database; no cut-off is given here.

Columns and labels:
CDK7/Cyclin H/MNAT1 = CDK7/Cyclin H/MNAT1 (Homo sapiens, UniProt P50613); assay: Inhibition of CDK7/CycH/MNAT1 (unknown origin) assessed as change in TR-FRET ratio using Cdk7/9tide as substrate and ATP by in vitro Adapta Eu kinase assay; format: protein-complex assay
Summary of the method: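 Adapta Eu kinase assay run at ThermoFisher on CDK7/Cyclin H/MNAT1 with ATP at Km.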

[1] = target: T1, von Hippel-Lindau disease tumor suppressor/Cyclin-dependent kinase 7 (Homo sapiens) (UniProt P50613+P40337); assay: PROTAC activity at CDK7/VHL in human Jurkat cells assessed as degradation of CDK7 at 0.1 uM measured after 16 hrs incubation by immunoblot analysis relative to control; format: cell-based
Summary of the method: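 Jurkat cells given VHL-recruiting compounds at 0.1 or 1 μM for 16 h. RIPA lysis, BCA normalization, 4–20% SDS-PAGE, nitrocellulose transfer. CDK7 (1:1000) and β-actin probed overnight at 4 °C, IRDye secondaries, Odyssey detection. Quantified against control, mean ± SEM from three independent biological replicates.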

[2] = target: T1, von Hippel-Lindau disease tumor suppressor/Cyclin-dependent kinase 7 (Homo sapiens); assay: PROTAC activity at CDK7/VHL in human Jurkat cells assessed as degradation of CDK7 at 0.1 uM by immunoblot analysis; format: cell-based; settings: time 0.5-24 hrs, TDE = time-dependent effect
Summary of the method: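 Jurkat time course at 0.1 μM, lysates taken at set time points from 0.5 up to 24 h. CDK7 immunoblotted after RIPA lysis, SDS-PAGE and near-infrared detection with β-actin loading control.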

[3] = target: T1, von Hippel-Lindau disease tumor suppressor/Cyclin-dependent kinase 7 (Homo sapiens); assay: PROTAC activity at CDK7/VHL in human Jurkat cells assessed as degradation of CDK7 measured after 6 hrs incubation by immunoblot analysis; format: cell-based; settings: dose 10-5000 nM
[4] = target: T1, von Hippel-Lindau disease tumor suppressor/Cyclin-dependent kinase 7 (Homo sapiens); assay: PROTAC activity at CDK7/VHL in human OVCAR-3 cells assessed as degradation of CDK7 at 0.1 to 5 uM measured after 6 hrs incubation by immunoblot analysis; format: cell-based; settings: dose 0.1-5 µM
[5] = target: T1, von Hippel-Lindau disease tumor suppressor/Cyclin-dependent kinase 7 (Homo sapiens); assay: PROTAC activity at CDK7/VHL in human SU-DHL-5 cells assessed as degradation of CDK7 at 0.1 to 5 uM measured after 6 hrs incubation by immunoblot analysis; format: cell-based; settings: dose 0.1-5 µM
[6] = target: T1, von Hippel-Lindau disease tumor suppressor/Cyclin-dependent kinase 7 (Homo sapiens); assay: PROTAC activity at CDK7/VHL in human MOLT-4 cells assessed as degradation of CDK7 at 0.1 to 5 uM measured after 6 hrs incubation by immunoblot analysis; format: cell-based; settings: dose 0.1-5 µM
[7] = target: T1, von Hippel-Lindau disease tumor suppressor/Cyclin-dependent kinase 7 (Homo sapiens); assay: PROTAC activity at CDK7/VHL in human Jurkat cells assessed as degradation of CDK7 in presence of 10 uM (S,R,S)-AHPC-me at 0.1 uM measured after 6 hrs incubation by immunoblot analysis; format: cell-based
Summary of the method: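 Jurkat cells pretreated 2 h with MG132, MLN-4924, YKL-5–167 or a VHL ligand, then given degrader for 6 h. CDK7 immunoblotted: RIPA lysis, SDS-PAGE, anti-CDK7 1:1000, IRDye secondaries.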

[8] = target: Cyclin-dependent kinase 7 (Homo sapiens) (UniProt P50613); assay: Induction of degradation of CDK7 in human […]-knockout Jurkat cells at 0.01 to 1 uM measured after 6 hrs incubation by immunoblot analysis; format: cell-based; settings: dose 0.01-1 µM
Summary of the method: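 Parental and VHL-knockout Jurkat cells treated with degrader for 6 h, then CDK7 western blot (RIPA lysis, 4–20% SDS-PAGE, β-actin control, infrared detection).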

[9] = target: von Hippel-Lindau disease tumor suppressor/Cyclin-dependent kinase 4 (Homo sapiens) (UniProt P11802+P40337); assay: PROTAC activity at CDK4/VHL in human Jurkat cells assessed as degradation of CDK7 measured at 10 to 500 nM after 6 hrs incubation by Western blotting analysis; format: cell-based; settings: dose 10-500 nM
[10] = target: von Hippel-Lindau disease tumor suppressor/Cyclin-dependent kinase 5 (Homo sapiens) (UniProt Q00535+P40337); assay: PROTAC activity at CDK5/VHL in human Jurkat cells assessed as degradation of CDK7 measured at 10 to 500 nM after 6 hrs incubation by Western blotting analysis; format: cell-based; settings: dose 10-500 nM
[11] = target: von Hippel-Lindau disease tumor suppressor/Cyclin-dependent kinase 6 (Homo sapiens) (UniProt Q00534+P40337); assay: PROTAC activity at CDK6/VHL in human Jurkat cells assessed as degradation of CDK7 measured at 10 to 500 nM after 6 hrs incubation by Western blotting analysis; format: cell-based; settings: dose 10-500 nM
[12] = target: von Hippel-Lindau disease tumor suppressor/Cyclin-dependent kinase 8 (Homo sapiens) (UniProt P49336+P40337); assay: PROTAC activity at CDK8/VHL in human Jurkat cells assessed as degradation of CDK7 measured at 10 to 500 nM after 6 hrs incubation by Western blotting analysis; format: cell-based; settings: dose 10-500 nM
[13] = target: von Hippel-Lindau disease tumor suppressor/Cyclin-dependent kinase 9 (Homo sapiens) (UniProt P50750+P40337); assay: PROTAC activity at CDK9/VHL in human Jurkat cells assessed as degradation of CDK7 measured at 10 to 500 nM after 6 hrs incubation by Western blotting analysis; format: cell-based; settings: dose 10-500 nM
[14] = target: T1, von Hippel-Lindau disease tumor suppressor/Cyclin-dependent kinase 7 (Homo sapiens); assay: PROTAC activity at CDK7/VHL in human Jurkat cells assessed as degradation of CDK7 measured at 0.1 to 5 uM after 6 hrs incubation by Western blotting analysis; format: cell-based; settings: dose 0.1-5 µM
Summary of the method: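 Jurkat cells dosed across a concentration series up to 5 μM for 6 h. CDK7 immunoblot via RIPA lysis, 4–20% SDS-PAGE, IRDye secondaries. Quantified as mean ± SEM from three independent biological replicates.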

[15] = target: T1, von Hippel-Lindau disease tumor suppressor/Cyclin-dependent kinase 7 (Homo sapiens); assay: PROTAC activity at CDK7/VHL in human Jurkat cells assessed as degradation of Cyclin H measured at 0.1 to 5 uM after 6 hrs incubation by Western blotting analysis; format: cell-based; settings: dose 0.1-5 µM
Summary of the method: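 Jurkat and OVCAR3 cells treated 6 h across a concentration series. Blots probed for CDK7, MAT1 (1:1000) and Cyclin H (1:1000) overnight at 4 °C, with β-actin control and IRDye secondaries.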

[16] = target: von Hippel-Lindau disease tumor suppressor/LON peptidase N-terminal domain and RING finger protein 2 (Homo sapiens) (UniProt P40337+Q1L5Z9); assay: PROTAC activity at LONRF2/VHL in human Jurkat cells assessed as degradation of LONRF2 measured at 0.1 to 5 uM after 6 hrs incubation by Western blotting analysis; format: cell-based; settings: dose 0.1-5 µM
SU-DHL-5 = assay: Antiproliferative activity against human SU-DHL-5 cells assessed as cell viability measured after 72 hrs by CellTiter-Glo assay; format: functional, cell-based; settings: SU-DHL-5, 72 h
Summary of the method: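 Cells grown in RPMI 1640 with 10% heat-inactivated FBS and penicillin/streptomycin at 37 °C, 5% CO2, mycoplasma-negative. Seeded at 10^4/ml. Compounds dispensed digitally from 10 mM or 1 mM DMSO stocks, DMSO equalized, triplicate wells. After 72 h, CellTiter-Glo added for 10–15 min at room temperature and luminescence read.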

[17] = Observed clearance in male CD1 mouse at 10 mg/kg, IP measured upto 24 hrs by LC-MS/MS-39 analysis; format: ADME, organism-based; settings: in vivo
Summary of the method: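 Male CD1 mice, n=3, one 10 mg/kg intraperitoneal dose. Blood sampled at 0, 0.25, 0.5, 1, 2, 4, 6, 8 and 24 h. Kept on wet ice and spun to plasma (2000 g, 5 min, 4 °C) within 15 min, stored at about −70 °C. Protein precipitation with acetonitrile, then LC-MS/MS. Values are mean ± SD of three mice.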

T1 sequence (P40337 whole entry, looked up): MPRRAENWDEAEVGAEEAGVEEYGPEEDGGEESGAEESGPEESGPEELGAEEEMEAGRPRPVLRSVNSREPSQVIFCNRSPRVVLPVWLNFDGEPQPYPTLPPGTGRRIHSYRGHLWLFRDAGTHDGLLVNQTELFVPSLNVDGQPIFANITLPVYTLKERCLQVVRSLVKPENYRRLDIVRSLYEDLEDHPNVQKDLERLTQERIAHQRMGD
T1 sequence (P50613 whole entry, looked up): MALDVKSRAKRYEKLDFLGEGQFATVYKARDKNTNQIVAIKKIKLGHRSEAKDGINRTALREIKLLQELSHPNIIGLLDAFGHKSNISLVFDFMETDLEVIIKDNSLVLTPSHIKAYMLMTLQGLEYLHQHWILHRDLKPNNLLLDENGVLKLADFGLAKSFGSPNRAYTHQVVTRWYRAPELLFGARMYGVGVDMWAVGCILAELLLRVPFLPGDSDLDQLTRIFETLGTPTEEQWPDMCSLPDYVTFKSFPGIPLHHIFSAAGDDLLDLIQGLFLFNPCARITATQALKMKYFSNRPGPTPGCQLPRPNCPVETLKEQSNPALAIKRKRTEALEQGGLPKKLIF
Sequence of Cyclin-dependent kinase 7 (Homo sapiens) (P50613 whole entry): as the sequence (P50613 whole entry, looked up) above
Sequence of von Hippel-Lindau disease tumor suppressor/Cyclin-dependent kinase 8 (Homo sapiens) (P40337 whole entry, looked up): as the sequence (P40337 whole entry, looked up) above
Sequence of von Hippel-Lindau disease tumor suppressor/Cyclin-dependent kinase 8 (Homo sapiens) (P49336 whole entry, looked up): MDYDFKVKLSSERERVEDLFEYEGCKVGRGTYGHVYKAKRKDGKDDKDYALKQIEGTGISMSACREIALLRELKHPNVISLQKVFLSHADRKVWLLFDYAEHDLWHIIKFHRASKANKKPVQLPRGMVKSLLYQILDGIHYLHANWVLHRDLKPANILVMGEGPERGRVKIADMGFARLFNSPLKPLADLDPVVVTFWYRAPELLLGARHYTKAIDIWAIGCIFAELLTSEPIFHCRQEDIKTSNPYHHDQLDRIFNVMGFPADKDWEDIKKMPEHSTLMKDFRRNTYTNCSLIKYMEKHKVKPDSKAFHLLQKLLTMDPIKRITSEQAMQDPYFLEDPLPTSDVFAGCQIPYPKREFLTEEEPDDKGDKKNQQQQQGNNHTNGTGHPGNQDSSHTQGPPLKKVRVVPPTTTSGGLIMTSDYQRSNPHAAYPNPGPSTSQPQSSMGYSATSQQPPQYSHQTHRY
Sequence of von Hippel-Lindau disease tumor suppressor/Cyclin-dependent kinase 9 (Homo sapiens) (P40337 whole entry, looked up): as the sequence (P40337 whole entry, looked up) above
Sequence of von Hippel-Lindau disease tumor suppressor/Cyclin-dependent kinase 9 (Homo sapiens) (P50750 whole entry, looked up): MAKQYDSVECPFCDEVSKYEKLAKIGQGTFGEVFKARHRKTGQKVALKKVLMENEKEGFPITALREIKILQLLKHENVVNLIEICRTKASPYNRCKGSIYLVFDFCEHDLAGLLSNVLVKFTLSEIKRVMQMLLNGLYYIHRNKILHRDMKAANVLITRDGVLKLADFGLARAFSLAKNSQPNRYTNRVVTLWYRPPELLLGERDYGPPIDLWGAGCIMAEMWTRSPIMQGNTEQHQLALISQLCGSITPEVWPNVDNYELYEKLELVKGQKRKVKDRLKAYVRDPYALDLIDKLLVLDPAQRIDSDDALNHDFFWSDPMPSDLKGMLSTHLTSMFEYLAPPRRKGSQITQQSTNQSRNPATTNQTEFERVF
Sequence of von Hippel-Lindau disease tumor suppressor/Cyclin-dependent kinase 6 (Homo sapiens) (P40337 whole entry, looked up): as the sequence (P40337 whole entry, looked up) above
Sequence of von Hippel-Lindau disease tumor suppressor/Cyclin-dependent kinase 6 (Homo sapiens) (Q00534 whole entry, looked up): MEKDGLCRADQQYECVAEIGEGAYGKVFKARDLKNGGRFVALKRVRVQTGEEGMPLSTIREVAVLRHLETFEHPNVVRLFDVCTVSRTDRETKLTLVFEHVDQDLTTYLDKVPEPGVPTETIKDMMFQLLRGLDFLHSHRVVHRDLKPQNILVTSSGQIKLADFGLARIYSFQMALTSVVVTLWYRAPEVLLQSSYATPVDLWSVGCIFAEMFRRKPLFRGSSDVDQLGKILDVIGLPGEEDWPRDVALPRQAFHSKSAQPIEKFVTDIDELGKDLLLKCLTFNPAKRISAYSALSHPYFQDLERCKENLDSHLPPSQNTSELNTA
Sequence of von Hippel-Lindau disease tumor suppressor/LON peptidase N-terminal domain and RING finger protein 2 (Homo sapiens) (P40337 whole entry, looked up, the tested form may be a part): as the sequence (P40337 whole entry, looked up) above
Sequence of von Hippel-Lindau disease tumor suppressor/LON peptidase N-terminal domain and RING finger protein 2 (Homo sapiens) (Q1L5Z9 whole entry, looked up, the tested form may be a part): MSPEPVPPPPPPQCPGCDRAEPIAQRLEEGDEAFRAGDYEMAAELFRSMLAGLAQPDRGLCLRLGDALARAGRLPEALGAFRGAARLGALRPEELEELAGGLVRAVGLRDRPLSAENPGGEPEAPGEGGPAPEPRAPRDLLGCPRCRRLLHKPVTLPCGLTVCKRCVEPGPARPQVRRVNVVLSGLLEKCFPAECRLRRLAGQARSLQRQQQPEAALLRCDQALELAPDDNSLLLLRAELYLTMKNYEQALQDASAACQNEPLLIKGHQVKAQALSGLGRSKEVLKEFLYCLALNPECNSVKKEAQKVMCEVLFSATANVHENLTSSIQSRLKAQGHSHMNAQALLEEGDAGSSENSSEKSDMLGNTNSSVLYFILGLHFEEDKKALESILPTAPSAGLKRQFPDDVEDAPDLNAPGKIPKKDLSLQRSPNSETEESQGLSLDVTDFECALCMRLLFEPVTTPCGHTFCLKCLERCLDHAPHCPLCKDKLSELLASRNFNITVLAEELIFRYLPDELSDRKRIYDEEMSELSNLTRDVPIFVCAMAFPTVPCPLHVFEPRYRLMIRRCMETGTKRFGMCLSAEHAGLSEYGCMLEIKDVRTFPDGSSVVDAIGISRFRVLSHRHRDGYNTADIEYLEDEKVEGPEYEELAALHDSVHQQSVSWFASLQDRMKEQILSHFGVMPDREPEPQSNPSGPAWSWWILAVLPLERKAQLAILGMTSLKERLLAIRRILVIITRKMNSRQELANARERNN
Sequence of von Hippel-Lindau disease tumor suppressor/Cyclin-dependent kinase 5 (Homo sapiens) (P40337 whole entry, looked up): as the sequence (P40337 whole entry, looked up) above
Sequence of von Hippel-Lindau disease tumor suppressor/Cyclin-dependent kinase 5 (Homo sapiens) (Q00535 whole entry, looked up): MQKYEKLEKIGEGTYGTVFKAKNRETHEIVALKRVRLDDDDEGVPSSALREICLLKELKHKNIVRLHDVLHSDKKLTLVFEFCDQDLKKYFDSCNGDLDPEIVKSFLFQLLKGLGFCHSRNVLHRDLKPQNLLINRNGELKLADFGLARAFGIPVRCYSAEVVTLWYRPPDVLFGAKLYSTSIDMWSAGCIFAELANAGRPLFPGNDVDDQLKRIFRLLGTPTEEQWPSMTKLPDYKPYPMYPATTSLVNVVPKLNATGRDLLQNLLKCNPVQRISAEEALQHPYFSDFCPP
Sequence of von Hippel-Lindau disease tumor suppressor/Cyclin-dependent kinase 4 (Homo sapiens) (P11802 2-303 limits assumed): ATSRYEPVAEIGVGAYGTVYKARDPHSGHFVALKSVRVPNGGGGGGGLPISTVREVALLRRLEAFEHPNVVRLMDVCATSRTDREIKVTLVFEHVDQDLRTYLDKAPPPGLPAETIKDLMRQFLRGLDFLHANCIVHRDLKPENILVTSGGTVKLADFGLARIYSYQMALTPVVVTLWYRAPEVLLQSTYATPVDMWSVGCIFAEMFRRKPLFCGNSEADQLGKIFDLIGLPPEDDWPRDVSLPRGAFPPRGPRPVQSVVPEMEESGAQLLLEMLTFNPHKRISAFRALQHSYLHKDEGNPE
Sequence of von Hippel-Lindau disease tumor suppressor/Cyclin-dependent kinase 4 (Homo sapiens) (P40337 whole entry partner): as the sequence (P40337 whole entry, looked up) above

## Cc1ncsc1-c1ccc([C@H](C)NC(=O)[C@@H]2C[C@@H](O)CN2C(=O)[C@@H](NC(=O)CCCC#Cc2ccc(C(=O)Nc3n[nH]c4c3CN(C(=O)N[C@H](CN(C)C)c3ccccc3)C4(C)C)cc2)C(C)(C)C)cc1
CDK7/Cyclin H/MNAT1
  IC50: 20.1 nM
[1]
  Activity: 95%
[2]
  Activity: Tde
[3]
  Efficacy: Dose-Dependent Effect
[4]
  Activity: Dose-Dependent Effect
[5]
  Activity: Dose-Dependent Effect
[6]
  Activity: Dose-Dependent Effect
[7]
  Activity: inactive
[8]
  Activity: inactive
[9]
  Activity: inactive
[10]
  Activity: inactive
[11]
  Activity: inactive
[12]
  Activity: inactive
[13]
  Activity: inactive
[14]
  Activity: Active
[15]
  Activity: Active
[16]
  Activity: inactive
SU-DHL-5
  IC50: 52 nM
[17]
  CL/F: 8.7 mL/min/kg
